≈ marks a conversion by molar mass, not a printed value.
Key:
Staphylococcus aureus [1] = experiment: Antibacterial activity against methicillin-resistant Staphylococcus aureus; assay type: functional
How it was run: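 Broth microdilution by two-fold serial dilution in 96-well plates following NCCLS. MRSA strain N315. Inoculum adjusted with sterile saline to 1 × 10⁵ CFU. Compounds were made up as DMSO stocks, then diluted in Mueller-Hinton broth. A DMSO plus inoculum well, without drug, was the growth control. Growth was read visually and spectrophotometrically, in triplicate. MIC is the lowest concentration giving complete inhibition of growth.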

Klebsiella pneumoniae = experiment: Antibacterial activity against Klebsiella pneumoniae; assay type: functional
Candida = experiment: Antifungal activity against Candida mycoderma after 24 hrs by two-fold serial dilution method; assay type: functional
How it was run: (§1)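 Spore suspension in sterile distilled water from one-day-old cultures on Sabouraud agar, final 1–5 × 10³ spore mL⁻¹. Compound stocks diluted in sterile RPMI 1640 as two-fold serial dilutions in microdilution plates. MIC is the lowest concentration completely inhibiting growth. Growth monitored visually and spectrophotometrically, in triplicate.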

Candida albicans = experiment: Antifungal activity against Candida albicans ATCC 76615 after 24 hrs by two-fold serial dilution method; assay type: functional; details: ATCC 76615, 24 h; how it was run: as §1
Salmonella typhi = experiment: Antibacterial activity against Bacillus typhi after 24 hrs by two-fold serial dilution method; assay type: functional, Salmonella enterica subsp. enterica serovar Typhi; details: Salmonella enterica
How it was run: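 Two-fold serial dilution in 96-well plates following NCCLS; compounds dissolved in DMSO as stocks, then diluted in Mueller-Hinton broth; bacterial suspension adjusted with sterile saline to 1 × 10⁵ CFU; MIC taken as lowest concentration completely inhibiting growth, monitored visually and spectrophotometrically; DMSO-plus-inoculum well as solvent control; triplicate.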

Pseudomonas aeruginosa = experiment: Antibacterial activity against Pseudomonas aeruginosa ATCC 27853 after 24 hrs by two-fold serial dilution method; assay type: functional; details: ATCC 27853, 24 h
How it was run: (§2)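 MIC taken as the lowest concentration giving complete growth inhibition, by standard two-fold serial dilution in 96-well plates following NCCLS. Stocks in DMSO, diluted in Mueller–Hinton broth. Inoculum adjusted with sterile saline to 1 × 10⁵ CFU. DMSO with inoculum and no drug served as solvent control. Growth read visually and spectrophotometrically, in triplicate.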

Escherichia coli = experiment: Antibacterial activity against Escherichia coli JM109 after 24 hrs by two-fold serial dilution method; assay type: functional; details: JM109, 24 h
Bacillus = experiment: Antibacterial activity against Bacillus proteus ATCC 13315 after 24 hrs by two-fold serial dilution method; assay type: functional; details: ATCC 13315, 24 h; how it was run: as §2
Micrococcus luteus = experiment: Antibacterial activity against Micrococcus luteus ATCC 4698 after 24 hrs by two-fold serial dilution method; assay type: functional; details: ATCC 4698, 24 h; how it was run: as §2
Bacillus subtilis = experiment: Antibacterial activity against Bacillus subtilis ATCC 21216 after 24 hrs by two-fold serial dilution method; assay type: functional; details: ATCC 21216, 24 h; how it was run: as §2
Staphylococcus aureus [2] = experiment: Antibacterial activity against methicillin-resistant Staphylococcus aureus N315 after 24 hrs by two-fold serial dilution method; assay type: functional; details: N315, 24 h
Staphylococcus aureus [3] = experiment: Antibacterial activity against Staphylococcus aureus ATCC 6538 after 24 hrs by two-fold serial dilution method; assay type: functional; details: ATCC 6538, 24 h
Aspergillus flavus = experiment: Antifungal activity against Aspergillus flavus after 24 hrs by two-fold serial dilution method; assay type: functional; how it was run: as §1
Cyberlindnera jadinii = experiment: Antifungal activity against Candida utilis after 24 hrs by two-fold serial dilution method; assay type: functional; details: Williopsis jadinii; how it was run: as §1
Saccharomyces cerevisiae = experiment: Antifungal activity against Saccharomyces cerevisiae after 24 hrs by two-fold serial dilution method; assay type: functional; how it was run: as §1

Row | Structure (SMILES) | MIC (Staphylococcus aureus [1]) [µg/mL] | MIC (Klebsiella pneumoniae) [µg/mL] | MIC (Candida) [µg/mL] | MIC (Candida albicans) [µg/mL] | MIC (Salmonella typhi) [µg/mL] | MIC (Pseudomonas aeruginosa) [µg/mL] | MIC (Escherichia coli) [µg/mL] | MIC (Bacillus) [µg/mL] | MIC (Micrococcus luteus) [µg/mL] | MIC (Bacillus subtilis) [µg/mL] | MIC (Staphylococcus aureus [2]) [µg/mL] | MIC (Staphylococcus aureus [3]) [µg/mL] | MIC (Aspergillus flavus) [µg/mL] | MIC (Cyberlindnera jadinii) [µg/mL] | MIC (Saccharomyces cerevisiae) [µg/mL]
1 | CCCCCCCCCCn1c(CNNC(=O)c2sc(C(=O)NNCc3nc4ccccc4n3CCCCCCCCCC)c(C)c2C)nc2ccccc21 | 2 (≈ 2.6 µM) | – | – | – | – | – | – | – | – | – | – | – | – | – | –
2 | CCCC[C@H](CC(=O)NO)C(=O)N[C@@H](c1nc2ccccc2[nH]1)C(C)C | – | 0.5 (≈ 1.39 µM) | – | – | – | – | – | – | – | – | – | – | – | – | –
3 | Fc1ccccc1NCc1nc2ccccc2[nH]1 | – | – | 32 (≈ 133 µM) | 32 (≈ 133 µM) | 64 (≈ 265 µM) | 128 (≈ 531 µM) | 32 (≈ 133 µM) | 64 (≈ 265 µM) | 64 (≈ 265 µM) | 32 (≈ 133 µM) | 32 (≈ 133 µM) | 16 (≈ 66.3 µM) | 32 (≈ 133 µM) | 64 (≈ 265 µM) | 32 (≈ 133 µM)
4 | FC(F)(F)c1cccc(NCc2nc3ccccc3[nH]2)c1 | – | – | 16 (≈ 54.9 µM) | 32 (≈ 110 µM) | 32 (≈ 110 µM) | 64 (≈ 220 µM) | 32 (≈ 110 µM) | 16 (≈ 54.9 µM) | 32 (≈ 110 µM) | 32 (≈ 110 µM) | 16 (≈ 54.9 µM) | 16 (≈ 54.9 µM) | 16 (≈ 54.9 µM) | 32 (≈ 110 µM) | 32 (≈ 110 µM)
5 | Fc1ccc(NCc2nc3ccccc3[nH]2)cc1 | – | – | 32 (≈ 133 µM) | 64 (≈ 265 µM) | 128 (≈ 531 µM) | 64 (≈ 265 µM) | 64 (≈ 265 µM) | 32 (≈ 133 µM) | 64 (≈ 265 µM) | 32 (≈ 133 µM) | 64 (≈ 265 µM) | 32 (≈ 133 µM) | 32 (≈ 133 µM) | 32 (≈ 133 µM) | 64 (≈ 265 µM)
6 | Clc1ccc(NCc2nc3ccccc3[nH]2)cc1 | – | – | 64 (≈ 248 µM) | 64 (≈ 248 µM) | 128 (≈ 497 µM) | 128 (≈ 497 µM) | 32 (≈ 124 µM) | 64 (≈ 248 µM) | 32 (≈ 124 µM) | 64 (≈ 248 µM) | 32 (≈ 124 µM) | 64 (≈ 248 µM) | 64 (≈ 248 µM) | 32 (≈ 124 µM) | 64 (≈ 248 µM)
7 | Ic1ccc(NCc2nc3ccccc3[nH]2)cc1 | – | – | 128 (≈ 367 µM) | 64 (≈ 183 µM) | 64 (≈ 183 µM) | 128 (≈ 367 µM) | 64 (≈ 183 µM) | 64 (≈ 183 µM) | 128 (≈ 367 µM) | 64 (≈ 183 µM) | 128 (≈ 367 µM) | 64 (≈ 183 µM) | 128 (≈ 367 µM) | 64 (≈ 183 µM) | 64 (≈ 183 µM)
8 | Cc1ccc(NCc2nc3ccccc3[nH]2)cc1 | – | – | 256 (≈ 1080 µM) | 32 (≈ 135 µM) | 64 (≈ 270 µM) | 64 (≈ 270 µM) | 64 (≈ 270 µM) | 16 (≈ 67.4 µM) | 512 (≈ 2160 µM) | 64 (≈ 270 µM) | 128 (≈ 539 µM) | 32 (≈ 135 µM) | 128 (≈ 539 µM) | 32 (≈ 135 µM) | 64 (≈ 270 µM)

— ChEMBL document CHEMBL2390927, “Design, synthesis and antimicrobial evaluation of novel benzimidazole type of Fluconazole analogues and their synergistic effects with Chloromycin, Norfloxacin and Fluconazole” (2013)
